Experimental data reported in ChEMBL document CHEMBL1154215, “Constituents of the leaves of Magnolia ovata” (2009).
Activity calls are given as the source filed them. The rule behind the calls is not given here.

Experiments:
Format in all cases: functional
[1] = test system: Radical scavenging activity; experiment: Antioxidant activity assessed as DPPH radical scavenging activity
In short: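 DPPH (250 μM in MeOH) added to methanolic compound solutions, seven serial […] dilutions giving a final range of 100 to 1.6 μg mL⁻¹. Quercetin and Trolox served as positive controls. Triplicate assays. SC₅₀ is the concentration (μg mL⁻¹) scavenging 50% of DPPH radicals, reported as mean (%RSD).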

Candida dubliniensis = experiment: Antimicrobial activity against Candida dubliniensis ATCC 778157 by broth microdilution method
In short: (§1)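 Broth microdilution in 96-well plates; compounds tested from 10 to 1000 μg/mL. MIC is the lowest concentration giving complete inhibition of the strain. Positive controls were bacitracine (0.2 UI mL⁻¹) and ketoconazole (100.0 μg mL⁻¹). Negative control was DMSO–sterile water (5:95, v/v). Run in duplicate per microorganism and repeated three times.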

Nakaseomyces glabratus = experiment: Antimicrobial activity against Candida glabrata ATCC 30070 by broth microdilution method; in short: as §1
Escherichia coli = experiment: Antimicrobial activity against Escherichia coli ATCC 10799 by broth microdilution method; in short: as §1
Pseudomonas aeruginosa = experiment: Antimicrobial activity against Pseudomonas aeruginosa ATCC 15442 by broth microdilution method; in short: as §1
Staphylococcus aureus = experiment: Antimicrobial activity against Staphylococcus aureus ATCC 14458 by broth microdilution method; in short: as §1
Candida tropicalis = experiment: Antimicrobial activity against Candida tropicalis ATCC 157 by broth microdilution method; in short: as §1
[2] = test system: Staphylococcus epidermidis; experiment: Antimicrobial activity against Staphylococcus epidermidis ATCC 12228 by broth microdilution method; in short: as §1

Cc1c(C)c2c(c(C)c1O)CCC(C)(C(=O)O)O2 (stereo unspecified)
SC50 [1]: 2.2 µg/mL

O=c1c(O)c(-c2ccc(O)c(O)c2)oc2cc(O)cc(O)c12
SC50 [1]: 13 µg/mL

C[C@H]([C@H](C)Cc1ccc2c(c1)OCO2)[C@H](O)c1ccc2c(c1)OCO2 (relative stereo) [MAGNOVATIN A]
MIC (Candida dubliniensis): > 100 µg/mL
MIC (Nakaseomyces glabratus): > 100 µg/mL
MIC (Escherichia coli): > 100 µg/mL
MIC (Pseudomonas aeruginosa): > 100 µg/mL
MIC (Staphylococcus aureus): > 100 µg/mL
MIC (Candida tropicalis): > 100 µg/mL
Activity [1]: inactive
MIC [2]: > 100 µg/mL

C/C=C/c1cc(OC)c2c(c1)[C@@H](C)[C@H](c1ccc(OC)c(OC)c1)O2 [ACUMINATIN]
MIC (Candida dubliniensis): > 100 µg/mL
MIC (Nakaseomyces glabratus): > 100 µg/mL
MIC (Escherichia coli): > 100 µg/mL
MIC (Pseudomonas aeruginosa): > 100 µg/mL
MIC (Staphylococcus aureus): > 100 µg/mL
MIC (Candida tropicalis): > 100 µg/mL
Activity [1]: inactive
MIC [2]: > 100 µg/mL

C/C=C/c1cc(OC)c2c(c1)[C@@H](C)[C@H](c1ccc(O)c(OC)c1)O2 [LICARINE A]
MIC (Candida dubliniensis): > 100 µg/mL
MIC (Nakaseomyces glabratus): > 100 µg/mL
MIC (Escherichia coli): > 100 µg/mL
MIC (Pseudomonas aeruginosa): > 100 µg/mL
MIC (Staphylococcus aureus): > 100 µg/mL
MIC (Candida tropicalis): > 100 µg/mL
SC50 [1]: 56.1 µg/mL
MIC [2]: > 100 µg/mL
